We go through 2 compounds from PMC9597438 (Journal of Ginseng Research, 2022).

Data set [1] concerns HIF-1α transcriptional activity in Hep3B cells. Kind of data set: HRE luciferase reporter assay. The format is cell-based, human. Summed up: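 Hep3B cells at 60–80% confluence were transfected with an HRE-luciferase plasmid (legend adds pRL-CMV) using Lipofectamine 2000 for 24 h. They were reseeded at 5×10^4/well for 24 h, then treated under hypoxia (1% O₂, 5% CO₂, 94% N₂, 37 °C) at final 0.3–30 µM, triplicate wells. Treatment ran 12–16 h per methods, 24 h per legend. Cells were lysed 1 h and luminescence read.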

In another data set the test system is Hep3B cells. Kind of data set: Cytotoxic. The conditions noted are these: 24 h, concentrations as high as 30 μM. The format is cell-based, human. In a few lines: (§1)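 Hep3B cells in DMEM/10% FBS (5×10^4/well) adhered for 12 h under normoxia. They were exposed for 24 h to final 0.3, 1, 3, 10 and 30 µM, triplicate wells per level. MTT was added for 4 h in the dark, formazan was dissolved in DMSO with 10 min shaking, and absorbance was read at 492 nm. Mean ± SD, n = 3.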

Data set [2] relates to HIF-1α protein expression in HeLa cells. In words: Western blotting of HIF-1α in HeLa cells. It counts as cell-based, human. The conditions noted are these: 1% O2, 12 h, 3, 10, 30 μM, nuclear extract. In a few lines:
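HeLa cells were held 12 h under normoxia or hypoxia (1% O₂) with 3, 10 or 30 µM. Nuclear extracts were quantified by BCA, and 30 µg per lane was resolved by SDS-PAGE and transferred to PVDF. Membranes were blocked in 5% nonfat milk, probed with anti-HIF-1α overnight at 4 °C, then secondary for 2 h, and detected by chemiluminescence. Three independent experiments.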

In data set [3] the test system is HIF-1β expression in HeLa cells. In words: Western blotting of HIF-1β in HeLa cells. As to conditions: hypoxia, 12 h, whole-cell lysates. It counts as cell-based, human. In a few lines: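 HeLa cells were held 12 h under normoxia or hypoxia (1% O₂) at the indicated concentrations. Whole-cell lysates were run on SDS-PAGE, transferred to PVDF and blocked in 5% milk. Anti-HIF-1β ran overnight at 4 °C, secondary 2 h, chemiluminescent detection. Three independent experiments.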
Background: A western blot detects proteins with antibodies after separation by electrophoresis.

Data set [4] relates to VEGF protein expression in HeLa cells. Kind of data set: Western blotting of VEGF in HeLa cells. It counts as cell-based, human. The conditions noted are these: hypoxia, 12 h. In a few lines:
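After 12 h incubation under normoxia or hypoxia (1% O₂) at the indicated concentrations, HeLa cell protein was quantified by BCA and separated by SDS-PAGE onto PVDF. Blots were blocked in 5% milk and probed for VEGF overnight at 4 °C, then secondary 2 h, with chemiluminescent detection. Three independent experiments.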

Data set [5] relates to nuclear accumulation of HIF-1α in HeLa cells. In words: Immunofluorescence staining of HIF-1α. The conditions noted are these: 1% O2, 12 h, 30 μM. The format is cell-based, human. In a few lines:
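HeLa cells (1×10^4/well) adhered for 24 h and were held under normoxia or hypoxia (1% O₂) for 12 h with or without 30 µM. Processing: 4% paraformaldehyde at room temperature for 30 min, 0.2% Triton X-100, 5% BSA block for 30 min. Anti-HIF-1α ran overnight at 4 °C, secondary 30 min at room temperature, DAPI 30 min. Imaged by fluorescence microscopy at 400×.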

For data set [6], the system named is HeLa cells. In words: Colony formation assay. The format is cell-based, human. The conditions noted are these: HeLa cells, 3, 10, 30 μM, 10 days. In a few lines:
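HeLa cells (1×10^3/well, 6-well) were plated for 12 h and given fresh medium with 3, 10 or 30 µM. They grew 10 days until colonies were visible, then were fixed in 10% formaldehyde, stained with 1% crystal violet, washed in PBS and air-dried.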

Data set [7] relates to HeLa cells. Kind of data set: EdU labeling and immunofluorescence. The format is cell-based, human. The conditions noted are these: HeLa cells, 3, 10, 30 μM, 12 h. In a few lines: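 HeLa cells (5×10^4/well) were plated for 24 h and treated with 3, 10 or 30 µM for 12 h. EdU was pulsed for 1 h. Cells were fixed in 4% paraformaldehyde for 30 min, permeabilised in 0.5% Triton X-100 for 10 min and reacted in 1× Apollo cocktail for 30 min. Nuclei were counterstained with Hoechst 33342 and imaged by fluorescence microscopy.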

Data set [8] has as its system HeLa cells. Kind of data set: Apoptosis assay. The format is cell-based, human. Summed up:
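HeLa cells (5×10^5/well) adhered for 24 h, then were exposed to 3, 10 or 30 µM for 24 h per methods; the legend gives 12 h under hypoxia. Cells were washed twice in PBS and taken into binding buffer (10 mM HEPES pH 7.4, 140 mM NaCl, 2.5 mM CaCl₂). They were stained with Annexin V-FITC and 2 µg/mL propidium iodide, 15 min, 37 °C, dark, then read by flow cytometry.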

The test system of data set [9] is Bax expression in HeLa cells. In words: Western blotting of Bax in HeLa cells. It counts as cell-based, human. As to conditions: HeLa cells, 3, 10, 30 μM, 12 h, vs control group. In a few lines: (§2)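 HeLa cells were treated with or without 3, 10 or 30 µM for 12 h. Whole-cell extracts were separated by SDS-PAGE, transferred to PVDF and blocked in 5% nonfat milk. Blots were probed overnight at 4 °C for the named protein (Bax, Bcl-2, MMP-9 or cleaved caspase-3), then secondary for 2 h, with chemiluminescent detection. Three independent experiments.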

Data set [10] concerns Bcl-2 expression in HeLa cells. In words: Western blotting of Bcl-2 in HeLa cells. The format is cell-based, human. The conditions noted are these: HeLa cells, 3, 10, 30 μM, 12 h, vs control group. Summed up: as §2
Data set [11] concerns cleaved caspase-3 expression in HeLa cells. In words: Western blotting of cleaved caspase-3 in HeLa cells. As to conditions: HeLa cells, 3, 10, 30 μM, 12 h, concentration-dependent. The format is cell-based, human. In a few lines: as §2
Data set [12] relates to HeLa cells. Kind of data set: Cell migration assay. The format is cell-based, human. The conditions noted are these: 3, 10, 30 μM, 12 h, vs control group. Summed up: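 Scratch assay: HeLa cells (1×10^5/well) adhered for 24 h, were scratched with a sterile pipette tip, washed three times in PBS and switched to serum-free medium. Cells got 3, 10 or 30 µM for 12 h. The same fields were imaged at 200×, and migration was scored as final versus initial gap width.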

Data set [13] deals with HeLa cells. Kind of data set: Transwell invasion assay. The format is cell-based, human. As to conditions: HeLa cells, 3, 10, 30 μM, vs control. In a few lines:
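Matrigel-coated Transwell inserts were loaded with HeLa cells pretreated with or without 3, 10 or 30 µM, in serum-free DMEM in the upper chamber; the legend gives 12 h exposure. The lower chamber held DMEM with 10% FBS. After 24 h invasion at 37 °C, cells on the lower side were fixed in 4% paraformaldehyde, stained with 0.1% crystal violet and photographed at 200×.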

Data set [14] concerns MMP-9 expression in HeLa cells. Kind of data set: Western blotting of MMP-9 in HeLa cells. It counts as cell-based, human. The conditions noted are these: 10 μM, 12 h. In a few lines:
as §2

In data set [15] the test system is HeLa cervical cancer xenograft. In words: In vivo antitumor activity, HeLa cervical cancer xenograft. The conditions noted are these: nude mice with HeLa tumors, ip, vs control, p < 0.001. The arrangement: species or system athymic Nu/Nu nude mice.
The next data set can be described thus: Cytotoxic. The conditions noted are these: human, Hep3B cells. It counts as cell-based, human. Summed up:
as §1

Regarding `CC(C)(C)OC(=O)NCC(=O)OC1CCC2(C)C(C(O)CC3(C)C2CC(O)C2C(C4(C)CCCC(C)(C)O4)CCC23C)C1(C)C` (centres unmarked) [A11, 6,12-dihydroxy-4,4,8,10,14-pentamethyl-17-(2,6,6-trimethyltetrahydro-2H-pyran-2-yl)hexadecahydro-1H-cyclopenta[a]phenanthren-3-yl (tert-butoxycarbonyl)glycinate], in data set [1] (hypoxia (1% oxygen), from 0.3 μM upward), the “transcriptional activity of HIF-1α (HRE-mediated reporter gene expression)” value is “dose-dependent inhibited”. In addition, the “efficacy (HIF-1α transcription inhibition) relative to 20(R)-panaxotriol” value in [1] (ratio of IC50 values) was “more than 100 times”. In the data set on Hep3B cells, the “cell viability (MTT)” value is “no adverse effects on cell viability”. The HIF-1α protein content entry in data set [2] is “dose-dependently reduced”. In addition, the “expression level of HIF-1β” value in [3] is given as “almost no influence”. Further, the “VEGF protein expression levels” value in data set [4] is listed as “dose-dependent decrease”. Moreover, the “HIF-1α expression in the nucleus” value in data set [5] was “not detected”. In the data set with HeLa cells [6], the “colony formation of cells” value is reported as “apparently inhibited”. For the same compound, the “number of EdU-positive cells” value in the data set with HeLa cells [7] is listed as “concentration-dependently suppressed”. For the same compound, the figures for the “percentage of total apoptotic (early and late) cells” value in the data set with HeLa cells [8] (3 μM), in the data set with HeLa cells [8] (10 μM) and in the data set with HeLa cells [8] (30 μM) were 5.2%, 14.0% and 24.2%, respectively. In data set [9], the “expression levels of Bax” value is “increased”. Also, in data set [10], the “levels of Bcl-2” value is “decreased”. The “expression levels of cleaved caspase-3” value in [11] was “significantly increased”. Further, the “migration of HeLa cells (scratch assay)” value with HeLa cells [12] is on record as “decreased”. Further, in the data set with HeLa cells [13], the “number of tumor cells that crossed the transwell chamber (invasion)” value is “significantly reduced”. For the same compound, in data set [14], the “expression levels of MMP-9” value was “significantly reduced”. For the same compound, in data set [15], the tumor volume entry was “significantly inhibit”.

Consider `CC1(C)CCCC(C)(C2CCC3(C)C2C(O)CC2C4(C)CCC(OC(=O)[C@@H](N)Cc5c[nH]c6ccccc56)C(C)(C)C4C(O)CC23C)O1` (some centres unmarked) [A13, 6,12-dihydroxy-4,4,8,10,14-pentamethyl-17-(2,6,6-trimethyltetrahydro-2H-pyran-2-yl)hexadecahydro-1H-cyclopenta[a]phenanthren-3-yl tryptophanate], for which the midpoint of inhibition in “Cytotoxic”, the IC50 at 24 h, lay at 6.99 µM. This lies in the single-digit micromolar range.
